The text below walks through data of the EternaBench riboswitch data.

A word on the apparent Kd: it is the concentration giving half-maximal binding under the conditions of the assay.

The test system of the series is MS2 coat protein. Put plainly: apparent Kd, MS2 coat protein; higher = weaker binding; RNA-MaP array; FMN 200 µM where present. Put shortly:
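Designs on Illumina sequencing-chip clusters, transcribed by stalled E. coli RNA polymerase, were exposed to SNAP-549-labelled MS2 coat protein in doubling steps from 0.7 or 1.5 nM up to 3 µM, without and then with constant ligand. The buffer held 100 mM Tris-HCl pH 7.5, 80 mM KCl, 4 mM MgCl2, BSA, DTT, yeast tRNA and Tween-20. Apparent Kd values are medians of filtered per-cluster binding-curve fits to green signal normalised to red-channel RNA signal and control-cluster median Fmax.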

Where [1] appears, read: designed as: ON switch for flavin mononucleotide, no ligand.
Where [2] appears, read: ligand present: flavin mononucleotide, designed as: ON switch for flavin mononucleotide.
Setting [3] is: designed as: OFF switch for flavin mononucleotide, no ligand.
The mark [4] stands for this setting: ligand present: flavin mononucleotide, designed as: OFF switch for flavin mononucleotide.

Consider “CGUAGGAUCCAGAAGGCAUGAACAUGAGGAUCACCCAUGUCAAAAUACAUGAGGAUAUGGAUCCUACGAAAAGUGCGAAAGCAC”, for which the “apparent Kd” value by setting is: under setting [1], 5.11 nM; under setting [2], 4.38 nM.

As for “GUACAUGAGCAGAAGGGCAUUUAAUUAGAUUUUUAUGUUGAUCAGAUAUGCAGGAUAUGUUAAACAUGAGGAUCACCCAUGUAC”, the “apparent Kd” value is, setting by setting: under setting [1], 235 nM; under setting [2], 44.2 nM.

For “UCAAGUAUGUAGGAUAUCGAUGUCUGCGGACAUCGAGAAGGACGUACAUGAGGAUCACCCAUGUAACUUGCAUG”, the “apparent Kd” value stood at 107 nM under setting [3] and 79.4 nM under setting [4].

Consider “CAUUAAUUCAUUAUAGUAAUUAUACAGGAUAUGUUACAUGAGGAUCACCCAUGUAUUCAUGGUAAACAGAAGGGUAAUACAAGA”, for which the “apparent Kd” value runs as follows: under setting [3], 13.8 nM; under setting [4], 16.3 nM.

Regarding “GGCUCAUUUACAUUAAUGUGCAGACAGGAUAUCCACCGCGGUUCCUACAUGAGGAUCACCCAUGUGGAGAAGGGUCGCUAAUGG”, the “apparent Kd” value came to 29.1 nM under setting [3] and 72.2 nM under setting [4].

Regarding “CUUUUAUAAUAGAAGGUAGACUUCAUGAGGAUCACCCAUGUGUUGGUACUAAGGAUAUGUAGUAACAUGAGGAUCACCCAUGUU”, the “apparent Kd” value under setting [1] was 22.6 nM and the “apparent Kd” value under setting [2] was 22.2 nM.

As to “CCUAAGGACACAGGAUAUAGCGUGGUGGCUGGGCUCCAACGGCGAGUGGCGCUAGAAGGGUGACCACAUGAGGAUCACCCAUGU”, the “apparent Kd” value was 537 nM under setting [1] and 214 nM under setting [2].

On to “UACAGCUUGACAGGAUAUACAUGACUGCGAAAGCAGUCUAUCUUAAUAACAUGAGGAUCACCCAUGUAGAAGGGUCGAGCUGUA”, for which the “apparent Kd” value amounted to 17.6 nM under setting [3] and 27 nM under setting [4].

Take “UAAAGACAUGAGGAUCACCCAUGUGAGGAUAUCGGAGGUGACGGAGCGUCGAGUUCGGCGAGAAGGCGCAGGAA”: the “apparent Kd” value reads like this: under setting [3], 81 nM; under setting [4], 53.9 nM.

Regarding “AACUUGUCAGGAUAUCUUACAUUUGCAUCUUAGUUACCAUUGGAGAAGGGACAUGAGGAUCACCCAUGUUUGGU”, the “apparent Kd” value reads like this: under setting [3], 37.1 nM; under setting [4], 32.2 nM.

Turning to “AUACCACGAGGAUAUCGUCUCUCCCACAUGAGGAUCACCCAUGUUAUCCAUGUUUCGUUUCGAGAAGGCGUGGGUU”, the “apparent Kd” value under setting [3] was found to be 83.2 nM and the “apparent Kd” value under setting [4] was determined as 70.2 nM.

Consider “AUACCUUAUGAGAAGGCGAUCAUGAAACAUGAUCGAGGAUAUCAUGUAAACAUGAGGAUCACCCAUGUAUGGGUAUUAUGGUAG”, for which the “apparent Kd” value is 34 nM under setting [1] and 10.5 nM under setting [2].

Consider “UCGGCGCGAGGAUAUACGUUUGCGCGUUUUCGUUUGCGCGUACAUGAGGAUCACCCAUGUAGAAGGCGCGCCGC”, for which the “apparent Kd” value worked out at 15.1 nM under setting [3] and 29.9 nM under setting [4].

In the case of “GGGCACAAAGGAUAUACAUGAGGAUCACCCAUGUUCACCACAACAUGUUACUGCCCAAGUAGAAGGUUGGCCCA”, the “apparent Kd” value was 38.7 nM under setting [3] and 288 nM under setting [4].

Take “CACAAGAAAGUCGAAGGUUGAAGUAGAAGGUCUACAACAUGACAUGAGGAUCACCCAUGUGCUAAGAAGGAUAUGCUUUAAUCG”: the “apparent Kd” value turned out to be 8.71 nM under setting [3] and 7.12 nM under setting [4].

As to “AACGUGUGAGGAUAUGCACGAGUGACAGGGAGGCUGUCACAGCAGAAGGUACAUGAGGAUCACCCAUGUGAAAU”, the “apparent Kd” value under setting [3] was 24.9 nM and the “apparent Kd” value under setting [4] was determined as 20.6 nM.

For “CCAUGUUAGCAGGAUAUGCUAUUAAUCUUUUAUGCAGAAGGGCUUACAUGAGGAUCACCCAUGUAUUAAGUCUU”, the “apparent Kd” value reads like this: under setting [3], 11.3 nM; under setting [4], 19.5 nM.

Regarding “GCCAUCGUAUGAGGAUAUGGCACCGAACCGGUGCCAGAAGGCAUGUCAAUAGACAUGAGGAUCACCCAUGUGUUAUCGAUGGCA”, the “apparent Kd” value runs as follows: under setting [1], 147 nM; under setting [2], 13.1 nM.

“UGUCCAUAGCAGAAGGCUAGAAAACAUGAGGAUCACCCAUGUCAAAAGACUAGAGGAUAUGCUAUGGACUAAGAGCGAAAGCUC”: the “apparent Kd” value was found to be 3.97 nM under setting [3] and 3.81 nM under setting [4].

With “UUUUUAUUUGCAGGAUAUUGUUUUUUAUUACUUCAAGAAGGGCAUUACAUGAGGAUCACCCAUGUCAUCCUAUGGUUUACUAGU”, the “apparent Kd” value is, setting by setting: under setting [3], 10.6 nM; under setting [4], 10.4 nM.

Turning to “CUUAUGUGAGGAUAUCAGUAGUGAUACGAUAGUAUUACUGCUGAGAAGGCACAUGAGGAUCACCCAUGUUCCUU”, the “apparent Kd” value runs as follows: under setting [3], 26.1 nM; under setting [4], 51.9 nM.

For the sequence “GGAGAACACAUUAACAUGAGGAUCACCCAUGUCAAAAGACAUGAGGAUAUGGAUCCGAAAAGGAUCCAGAAGGCAUGGUGCUCC”, the “apparent Kd” value is, setting by setting: under setting [1], 511 nM; under setting [2], 26.5 nM.

Turning to “UCGGCCCAAGCACAUGAGGAUCACCCAUGUACCACGGCCACCAGAAGGGCAGGGAAGAGGGAUCUGCAGGAUAUGGGCACUAGC”, the “apparent Kd” value runs as follows: under setting [1], 14.4 nM; under setting [2], 9.6 nM.

As for “UUUUUGUCAGGAUAUGAUUAGAUCUACUUCGGUAGAUCUAAUCAGAAGGGACAUGAGGAUCACCCAUGUAGUUU”, the “apparent Kd” value runs as follows: under setting [3], 36.5 nM; under setting [4], 141 nM.

For the sequence “GUGGUCAGACAUGAGGAUCACCCAUGUGGAAUAAAUAAGGCAUAGGAUAUGAAAUAUAGGAUAUAUCAGAAGGAUGGGUUGGUG”, the “apparent Kd” value is, setting by setting: under setting [1], 164 nM; under setting [2], 191 nM.

Regarding “CUUUCGUGAGGAUAUGAAAAUUCGAUCGUGAGAUCGAGGCUACAGAAGGCACAUGAGGAUCACCCAUGUUCCUC”, the “apparent Kd” value runs as follows: under setting [3], 31.5 nM; under setting [4], 320 nM.

Regarding “UUGUUAGGGAGAGGAUAUUGACAUGAGGAUCACCCAUGUAUUUGGGAGUGUUUACUGAAUUCUCACGAGAAGGCUUACGAAUUU”, the “apparent Kd” value by setting is: under setting [3], 550 nM; under setting [4], 471 nM.

As for “AGCGAGGUAGGAUAUACAUGAGGAUCACCCAUGUGCUUGCAUGGCGUGGAACGUCGAGGUAGAAGGGCCGCGCC”, the “apparent Kd” value was 24.2 nM under setting [3] and 35.7 nM under setting [4].

In the case of “AUAUGAUAGAUAGGAUAUACAGUUGAAUAAUAAGUAGAAGGAUCAAAUGGGAAUUAUACAUGAGGAUCACCCAUGUUUUUGGAU”, the “apparent Kd” value under setting [1] is 44.1 nM and the “apparent Kd” value under setting [2] amounted to 35.8 nM.

On to “CGGGAGUCAGGAUAUACGAACAUGUCGCCAGAUGUCAAGGUACAUGAGGAUCACCCAUGUAGAAGGGAGGAGAU”, for which the “apparent Kd” value is 80.6 nM under setting [3] and 72.7 nM under setting [4].

On to “UUACUCAUGUAAGGAUAUGUAGCCGAAACGGCUGCAGAAGGUACUAAAAUACAUGAGGAUCACCCAUGUCUUUUUAAUUUAGAC”, for which the “apparent Kd” value runs as follows: under setting [1], 216 nM; under setting [2], 50.9 nM.

For the sequence “GGAUGAGCAAUAGGAUAUGCUGGGAUUGAAUGGGUAGAAGGAUUUCUAGUGGGAAAGACAUGAGGAUCACCCAUGUCGCGGCCC”, the “apparent Kd” value reads like this: under setting [1], 23.8 nM; under setting [2], 25.3 nM.

As to “ACUCAGUCAGGAUAUCGUUAAUUUAAUUGUUUGUAUUAGUUCGAGAAGGGACAUGAGGAUCACCCAUGUACUCA”, the “apparent Kd” value came out at 31.7 nM under setting [3] and 87.4 nM under setting [4].

In the case of “UUGGACGUCGUAGGAUAUGUAGGAUAUACCUACAUGAGGAUCACCCAUGUUGACAUGGAAGAAGGACAGAAGGACGAUGUCCAU”, the “apparent Kd” value was found to be 439 nM under setting [1] and 153 nM under setting [2].

For the sequence “GUAGCUUUCCGAGGAUAUUCAUACCGGAAACGGACAUGAGGAUCACCCAUGUGGCGAAAGCCUUGGGAGAAGGCGGAAAGCUAC”, the “apparent Kd” value by setting is: under setting [1], 446 nM; under setting [2], 23.4 nM.

Consider “CACAUUUUAACAGGAUAUGUAAGGUAGCUUAUUAUUGCAUAUACAAUUAUUACAGAAGGGUUAUACAUGAGGAUCACCCAUGUG”, for which the “apparent Kd” value reads like this: under setting [1], 22.8 nM; under setting [2], 17.1 nM.

As for “AAGUUGGUAGGAUAUACGUGCAAUUGGUGUGUCCGGAAAAAACAUGAGGAUCACCCAUGUAGAAGGACCAAAAA”, the “apparent Kd” value runs as follows: under setting [3], 49.3 nM; under setting [4], 57.5 nM.

For the sequence “UCUGGUCGAGGAUAUGCGUAAUGUGUUACGGCACGAGGUCUACAUGAGGAUCACCCAUGUAGAAGGCGAUCAGA”, the “apparent Kd” value worked out at 13.9 nM under setting [3] and 12.7 nM under setting [4].

As for “CCCGCGUUUCGCGCCUACAUGAGGAUCACCCAUGUUUGUAGGCAGGAUAUCGUCCGCUCUGCGGGCGAGAAGGGCUGUUGUGGU”, the “apparent Kd” value by setting is: under setting [1], 90.8 nM; under setting [2], 84 nM.

Take “UUAUUAGCAGGAUAUAUCCAGGAUUACAUGAGGAUCACCCAUGUGACCGCUUGAAAUUCUAUAGAAGGGCUUUAUU”: the “apparent Kd” value runs as follows: under setting [3], 33.2 nM; under setting [4], 36.4 nM.

Take “AGUAGAUCAGGAUAUACAUAAAUGAUAAUUAUGUACUUUUUACAUGAGGAUCACCCAUGUAGAAGGGAUCUACA”: the “apparent Kd” value runs as follows: under setting [3], 14.8 nM; under setting [4], 22 nM.

As to “AGCUACGUUUCGUAGCAGCUAGGUGAGGAUAUCCACUCAACAUGAGGAUCACCCAUGUAAACAUGGGAGAAGGCGCCUAGAAAG”, the “apparent Kd” value runs as follows: under setting [1], 63.4 nM; under setting [2], 9.63 nM.

For the sequence “GCGCUUAUACAGAAGGCCAUAUACAUGAGGAUCACCCAUGUCGAAUCUUGGAGGAUAUGUUAUUAAUUACACGCAGAUGAGCGC”, the “apparent Kd” value turned out to be 15.8 nM under setting [1] and 6.19 nM under setting [2].

On to “UUAAAUCAUGUAGGAUAUGCAUGGCCAAGCUAGGCAGAAGGACAUGAGGAUCACCCAUGUUAUAGCUACCAAGUAAGGUGGCAA”, for which the “apparent Kd” value runs as follows: under setting [3], 32.9 nM; under setting [4], 279 nM.

As to “GCUGCGUAUGAGAAGGCGAUCAUGAAACAUGAUCGAGGAUAUCAUGUUUACAUGAGGAUCACCCAUGUAUGGGUAUAAUGCAGC”, the “apparent Kd” value reads like this: under setting [1], 335 nM; under setting [2], 18.1 nM.

For the sequence “AGGAAGUUAGGAUAUGCUGCUCGUCACUUGCGUGAUGAGUAGCAGAAGGAACAUGAGGAUCACCCAUGUAAAGA”, the “apparent Kd” value was found to be 30.8 nM under setting [3] and 27.2 nM under setting [4].

In the case of “GUUAGUUAAGGAUAUACAGGGAGCUGCGGCGUCUCGCCGCAACAUGAGGAUCACCCAUGUAGAAGGUGGCCAUU”, the “apparent Kd” value reads like this: under setting [3], 548 nM; under setting [4], 586 nM.

For the sequence “GUCAGCUCGUGAGGAUAUACAUCACUGCUUCGGCAGUGUAUUAAGAUUACAUGAGGAUCACCCAUGUAGAAGGCACGAGCUGAU”, the “apparent Kd” value is, setting by setting: under setting [3], 17.4 nM; under setting [4], 23.9 nM.
